Data set [1] addresses T1, Tyrosinase (Agaricus bisporus) (UniProt O42713).
T1 sequence (whole entry): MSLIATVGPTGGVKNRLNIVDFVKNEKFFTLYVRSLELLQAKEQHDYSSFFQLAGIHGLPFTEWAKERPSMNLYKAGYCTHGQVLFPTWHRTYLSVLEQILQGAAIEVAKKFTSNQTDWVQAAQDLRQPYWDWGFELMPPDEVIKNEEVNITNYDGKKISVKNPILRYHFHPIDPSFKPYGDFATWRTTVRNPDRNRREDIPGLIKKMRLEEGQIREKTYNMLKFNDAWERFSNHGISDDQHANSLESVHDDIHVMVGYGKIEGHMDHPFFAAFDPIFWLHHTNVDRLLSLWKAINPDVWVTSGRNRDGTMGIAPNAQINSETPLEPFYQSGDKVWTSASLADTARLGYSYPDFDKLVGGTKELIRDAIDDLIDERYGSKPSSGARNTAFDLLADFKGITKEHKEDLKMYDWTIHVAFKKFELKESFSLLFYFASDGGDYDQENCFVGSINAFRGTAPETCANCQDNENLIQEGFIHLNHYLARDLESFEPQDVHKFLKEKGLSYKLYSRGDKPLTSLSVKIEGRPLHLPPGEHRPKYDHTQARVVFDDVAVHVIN
The data set is described as follows: Inhibition of mushroom tyrosinase using L-DOPA substrate at 50 to 100 uM incubated for 10 mins. In short, it runs like this: (§1)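 Mushroom tyrosinase (25 µL of 100 µg/mL aqueous solution) added to 0.1 M phosphate buffer pH 6.8, 2.5 mM L-DOPA (stock), water and inhibitor in DMSO. Incubated 25 °C for 10 min, absorbance at 475 nm. %inhibition = (1−A/B)×100 against a DMSO-only reference. Single-point tests at 50 or 100 µM; kojic acid as reference. Triplicate, mean with standard error.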

The test system of data set [2] is Radical scavenging activity. Briefly: Antioxidant activity assessed as DPPH radical scavenging activity by UV/Visible spectrophotometry. In kind it is functional. In short, it runs like this:
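DPPH in methanol; antioxidant:DPPH molar ratio 0.25 for caffeic/dihydrocaffeic acids and their conjugates, 0.50 for p-coumaric, ferulic, sinapic acids and their conjugates. 10 min at 25 °C, absorbance at 516 nm. %RSA = (1−A/B)×100, B = methanol in place of sample. Triplicate, mean with standard error.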

Data set [3] in a line: Antioxidant activity assessed as inhibition of lipid peroxidation after 48 hrs by ferric thiocyanate assay. In kind it is functional. In short, it runs like this: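 Lipid peroxidation run in an emulsified system with antioxidant at 90 µM final, 50 °C in the dark for 48 h. Ferric thiocyanate read-out: absorbance at 500 nm 3 min after colour development. Trolox as positive control. Triplicate, mean with standard error.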

Data set [4] is described as follows: Toxicity against mouse Mel-Ab cells at 100 uM by CCK-8 assay. A general note: Tetrazolium dyes change colour on reduction, which living cells bring about.
Data set [5] is described as follows: (§2) Inhibition of TPA-stimulated melanogenesis in mouse Mel-Ab cells at 100 uM after 4 days. As to conditions: 96 h. In kind it is functional.
A further data set has as its target T2, Tyrosinase (Agaricus bisporus, UniProt O42713).
T2 sequence (O42713 whole entry): T1 sequence (whole entry)
Briefly: Inhibition of mushroom tyrosinase using L-DOPA substrate incubated for 10 mins.

Another data set relates to Mel-Ab. Described as §2. In kind it is functional.
The target of data set [6] is T1, Tyrosinase (Agaricus bisporus). Briefly: Inhibition of mushroom tyrosinase using L-DOPA substrate at 100 uM incubated for 10 mins. In short, it runs like this: as §1

The source made the active and inactive calls. No cut-off for these calls is given here.

The term inhibition denotes the share of the control response that was lost under treatment. Regarding `O=C(/C=C/c1ccc(O)cc1)NC(Cc1ccccc1)C(=O)NO` (centres undefined), the inhibition entry in data set [1] is “Active”. For the same molecule, in data set [2], the outcome was inactive. The inhibition result in data set [3] is “inactive”.

In the case of `COc1cc(/C=C/C(=O)NC(Cc2ccccc2)C(=O)NO)cc(OC)c1O` (centres undefined), in data set [1], the inhibition entry is “inactive”. Further, the inhibition entry in data set [3] is “Active”. Also, in data set [4], the Activity entry is “Non-toxic”. The molecule also yielded an inhibition at 100 µM in data set [5] of 30%.

For orientation: IC50 means the concentration at which inhibition is half-maximal. Low readings indicate higher potency, high ones lower potency. `O=C(/C=C/c1ccc(O)c(O)c1)NC(Cc1ccccc1)C(=O)NO` (centres undefined): the inhibition entry (in data set [1]; in data set [3]; in the data set on Mel-Ab) was “Active” each time. On Tyrosinase, this molecule showed a concentration for half-maximal inhibition (IC50) of 4.9 µM. The Activity entry in data set [4] is recorded as “Non-toxic”.

On to `COc1cc(/C=C/C(=O)N2CCCC2C(=O)NO)cc(OC)c1O` (centres undefined), for which the inhibition entry in data set [1] is “inactive”. In data set [2], the outcome was Active. Also, in data set [3], the inhibition entry was “Active”. The Activity entry in data set [4] is recorded as “Non-toxic”. In data set [5], this molecule showed an inhibition at 100 µM of 30%.

In the case of `O=C(O)/C=C/c1ccc(O)cc1`, in data set [2], the result was inactive. Moreover, the inhibition entry in data set [3] is “inactive”.

Regarding `O=C(NO)C1CCCN1C(=O)/C=C/c1ccc(O)c(O)c1` (centres undefined), the inhibition entry in data set [1] and in data set [3] was “Active” each time. For the same molecule, the outcome in data set [2] was Active. The Activity entry in data set [4] is recorded as “Non-toxic”. Also, testing at 100 µM in data set [5] gave an inhibition of 30%.

Turning to `COc1cc(/C=C/C(=O)NC(Cc2ccccc2)C(=O)NO)ccc1O` (centres undefined), the inhibition result (in data set [1]; with Mel-Ab) was “inactive” in each case. The outcome in data set [2] was Active. In addition, the inhibition result in data set [3] is “Active”. Moreover, the Activity result in data set [4] was “Non-toxic”.

Take `CC(=O)NC(Cc1ccccc1)C(=O)NO` (centres undefined): in data set [6], the inhibition was determined as 6%.

For `COc1cc(/C=C/C(=O)O)ccc1O`, the inhibition result in data set [1] is “inactive”. The result in data set [2] was Active.

As for `COc1cc(/C=C/C(=O)O)cc(OC)c1O`, in data set [1], the inhibition result is “inactive”.

Take `O=C(NO)C1CCCN1C(=O)/C=C/c1ccc(O)cc1` (centres undefined): in data set [1], the inhibition entry is “Active”. In addition, in data set [2], the outcome was inactive. Besides, in data set [3], the inhibition result was “inactive”.

Turning to `CC(=O)N1CCCC1C(=O)NO` (centres undefined), the inhibition in data set [6] is 5%.

For the molecule `O=C(O)/C=C/c1ccc(O)c(O)c1` [CAFFEIC ACID], in data set [4], the Activity entry is on record as “Toxic”.

Consider `O=C(CCc1ccc(O)c(O)c1)NC(Cc1ccccc1)C(=O)NO` (centres undefined), for which the inhibition result in data set [1] and in data set [3] was “inactive” each time.

With `OC[C@H]1O[C@@H](Oc2ccc(O)cc2)[C@H](O)[C@@H](O)[C@@H]1O`, in the data set on Mel-Ab, the inhibition result is “Active”.

`NC(=O)C(Cc1ccccc1)NC(=O)OCc1cc(=O)c(O)co1` (centres undefined) gave an IC50 on Tyrosinase of 4.2 µM.

For `O=C(O)CCc1ccc(O)c(O)c1`, the inhibition result in data set [3] is “inactive”.

Take `COc1cc(/C=C/C(=O)N2CCCC2C(=O)NO)ccc1O` (centres undefined): in data set [1], the inhibition entry was “inactive”. Further, the outcome in data set [2] was Active. Further, the inhibition entry in data set [3] is “Active”. Further, in data set [4], the Activity result was “Non-toxic”.

Regarding `O=C(NO)C1CCCN1C(=O)CCc1ccc(O)c(O)c1` (centres undefined), the inhibition entry in data set [1] and in data set [3] was “inactive” each time.

For the origin of these results see ChEMBL document CHEMBL2331432, “Synthesis and dual biological effects of hydroxycinnamoyl phenylalanyl/prolyl hydroxamic acid derivatives as tyrosinase inhibitor and antioxidant” (Bioorg Med Chem Lett, 2013).
